In ChEMBL document CHEMBL1141650, “Antitumor polycyclic acridines. 20. Search for DNA quadruplex binding selectivity in a series of 8,13-dimethylquino[4,3,2-kl]acridinium salts: telomere-targeted agents” (J Med Chem, 2008):

Legend:
[1] = Growth inhibition of human NCI60 cells after 2 days; assay type: functional
[2] = Inhibition of telomerase by TRAP assay
[3] = Selectivity index, ratio of GI50 for human NCI60 cells to IC50 for telomerase by TRAP assay; assay type: functional
Homo sapiens [4] = species: Homo sapiens; assay: Binding affinity to quadruplex human telomeric sequence d[AG3(TTAGGG3) by fluorescence titration method
How it was run: (§1)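 Fluorescence titration, read as ligand fluorescence quenching on DNA binding. Quadruplex was d[AG3(TTAGGG)3] and duplex ST-DNA. K came from a model fit to the titration data, and the ratio was taken as quadruplex K over duplex K.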

Salmonidae [5] = assay: Binding affinity to salmon testis duplex genomic DNA by fluorescence titration method; how it was run: as §1
[6] = Ratio of binding constant K for G-quadruplex human telomeric sequence d[AG3(TTAGGG3) to binding constant K for salmon testis duplex genomic DNA by fluorescence titration method; how it was run: as §1
Homo sapiens [7] = species: Homo sapiens; assay: Binding affinity to quadruplex human telomeric sequence d[AG3(TTAGGG3) by surface plasmon resonance method
How it was run: (§2)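 SPR in 10 mM HEPES pH 7.4 with 200 mM KCl, 3 mM EDTA, 0.005% surfactant P20. Quadruplex was human telomeric d[AG3(TTAGGG)3] and duplex the alternating GC eight base pair hairpin d[(CG)8]. Equilibrium binding constants K were determined, and the ratio taken as quadruplex K over duplex K.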

[8] = Binding affinity to duplex DNA d[(CG)8] by surface plasmon resonance method; how it was run: as §2
[9] = Ratio of binding constant K for G-quadruplex human telomeric sequence d[AG3(TTAGGG3) to binding constant K for duplex DNA d[(CG)8] by surface plasmon resonance method; how it was run: as §2
[10] = Stability of F21T DNA quadruplex sequence d[G3(T2AG3)3] assessed as thermal denaturation by FRET analysis
How it was run: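 FRET melting of F21T, d[G3(T2AG3)3] labelled with 5′ fluorescein and 3′ tamra, with compound at 1 µM. Lithium chloride buffer held sodium at 10 mM. Tm was taken where normalized fluorescence equalled 0.5, and ∆Tm as the ligand-induced change.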

Homo sapiens [11] = species: Homo sapiens; assay: Stabilization of G-quadruplex in human cmyc Pu27 DNA sequence assessed as decrease in full length product at less than 1 uM by Taq polymerase arrest assay relative to G-quadruplex arrest; design: scale not given: the % may be the effect or the level left
How it was run: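 Taq polymerase arrest: the quadruplex-forming sequence sat in a cassette template, and a radiolabeled primer was extended by the polymerase. Full-length (77-mer) and arrest product bands were quantified and their ratio plotted against drug concentration. IC50 was the concentration giving 50% decrease in full-length product relative to arrest products.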

Salmonidae [12] = assay: Binding affinity to salmon testis DNA by UV titration
How it was run: (§3)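 UV absorbance titration following the bathochromic shift on duplex binding. Data were fitted to one binding mode or to two (strong Ks and weak Kw) modes.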

[13] = Binding affinity to poly[dA].poly[dT] by UV titration; how it was run: as §3
[14] = Binding affinity to poly[dA-dT]2 by UV titration; how it was run: as §3
[15] = Binding affinity to poly[dG].poly[dC] by UV titration; how it was run: as §3
[16] = Binding affinity to poly[dG-dC]2 by UV titration; how it was run: as §3
Salmonidae [17] = assay: Increase in melting temperature of salmon testis DNA

SMILES | IC50 [2] [µM] | K (Homo sapiens [4]) | K (Salmonidae [5]) | Ratio [6] | ΔTm [10] [°C] | GI50 ([1]; Homo sapiens, NCI60, 48 h) [µM] | Selectivity index [3] | other results
COc1cc2c3c([n+](C)c4ccccc4c3c1)-c1ccc(Cl)cc1N2C |  |  |  |  |  | 0.75 |  | 
Cc1cc2c3c([n+](C)c4ccc(Cl)cc4c3c1)-c1cc(Cl)ccc1N2C |  |  |  |  |  | 4.71 |  | 
COc1cc2c3c([n+](C)c4ccccc4c3c1)-c1ccc(/C=C/C(=O)N3CCOCC3)cc1N2C (stereo in doubt; 9r) |  |  |  |  |  |  |  | GI50 [1]: 43.6 µM
c1ccc2c(c1)Nc1cccc3cc4[n+](c-2c13)CCC4 |  |  |  |  |  | 0.09 |  | 
CN1c2ccccc2-c2cccc3nc4ccccc4c1c23 |  |  |  |  |  | 0.32 |  | 
CCCCCCCCCCCC(=O)Nc1ccc2c3cccc4c3c([n+](C)c2c1)-c1ccccc1N4C |  |  |  |  |  | 0.54 |  | 
CNc1ccc2c3cccc4c3c([n+](C)c2c1)-c1ccccc1N4C |  |  |  |  |  | 0.46 |  | 
COC(=O)/C=C/c1ccc2c(c1)N(C)c1cc(OC)cc3c1c-2[n+](C)c1ccccc31 |  |  |  |  |  | 4.57 |  | 
Nc1ccc2c(c1)Nc1c3ccccc3nc3cccc-2c13 |  |  |  |  |  | 1.48 |  | 
c1cc2c3c(c1)-c1cccc4nc5ccccc5c(c14)N3CC2 |  |  |  |  |  | 0.06 |  | 
COc1cc2c3c([n+](C)c4ccccc4c3c1)-c1ccc(/C=C/C(=O)N3CCOCC3)cc1N2C (stereo in doubt; 9t) |  |  |  |  |  |  |  | GI50 [1]: > 100 µM
CCOC(=O)Nc1ccc2c3cccc4c3c([n+](C)c2c1)-c1ccccc1N4C |  |  |  |  |  | 0.66 |  | 
CN1c2ccccc2-c2c3c1cc(/C=C/C(=O)N1CCOCC1)cc3c1cc(Cl)ccc1[n+]2C |  |  |  |  |  | 12.3 |  | 
CCCCC(=O)Nc1ccc2c3cccc4c3c([n+](C)c2c1)-c1ccccc1N4C |  |  |  |  |  | 1 |  | 
COc1cc(NS(C)(=O)=O)ccc1Nc1c2ccccc2nc2ccccc12 |  |  |  |  | 0 |  |  | 
CN1c2ccccc2-c2c3c1cccc3c1ccc(NC(=O)c3ccccc3)cc1[n+]2C |  |  |  |  |  | 6.61 |  | 

Now from value to compound, other results behind:

IC50 [2] [µM] | K (Homo sapiens [4]) | K (Salmonidae [5]) | Ratio [6] | ΔTm [10] [°C] | SMILES | GI50 ([1]; Homo sapiens, NCI60, 48 h) [µM] | Selectivity index [3] | other results
0.21 | 10 10^5/M | 0.68 10^5/M | 14.7 |  | COC(=O)CCCCC(=O)Nc1ccc2c3cccc4c3c([n+](C)c2c1)-c1ccccc1N4C.[I-] | 6.02 | 27 | 
0.31 | 6 10^5/M | 0.7 10^5/M | 8.6 |  | CN1c2ccccc2-c2c3c1cccc3c1ccc(NC(=O)C(F)(F)F)cc1[n+]2C.[I-] | 2.2 | 7 | K (Homo sapiens [7]): 130 10^5/M; K [8]: 3.8 10^5/M; Ratio [9]: 34.2
0.37 | 3.2 10^5/M | 0.31 10^5/M | 10.3 | 4.5 | CN1c2ccccc2-c2c3c1cccc3c1cc(/C=C/C(=O)N3CCOCC3)ccc1[n+]2C | 67.6 |  | K (Homo sapiens [7]): 71 10^5/M; K [8]: 25 10^5/M; Ratio [9]: 2.8; Activity (Homo sapiens [11]): 50%
1.55 | 0.91 10^5/M | 0.71 10^5/M | 1.3 | 2.8 | CN1c2ccccc2-c2c3c1cccc3c1ccccc1[n+]2C.[I-] | 7.58 | 4.8 | 
0.28 | 6.4 10^5/M | 2.2 10^5/M | 2.9 | 9 | COc1cc2c3c([n+](C)c4ccc(Cl)cc4c3c1)-c1ccccc1N2C.[I-] | 0.74 | 2.6 | 
 | 1.6 10^5/M | 0.94 10^5/M | 1.7 | 0.5 | CC(=O)OCCCc1cc2c3c([n+](C)c4ccc(CCCOC(C)=O)cc4c3c1)-c1ccccc1N2C |  |  | K (Homo sapiens [7]): 2.4 10^5/M; K [8]: 1.7 10^5/M; Ratio [9]: 1.4
0.25 |  | 2.4 10^5/M |  | 7 | COS(=O)(=O)[O-].Cc1ccc2c(c1)-c1c3c(cc(C)cc3c3cc(C)ccc3[n+]1C)N2C |  | 1.6 | K (Homo sapiens [7]): 74 10^5/M; K [8]: 5.4 10^5/M; Ratio [9]: 13.7; K (Salmonidae [12]): 8 10^6/M; K [13]: 4 10^6/M; K [14]: 4 10^5/M; K [15]: 1 10^6/M; K [16]: 1.2 10^6/M; Activity (Homo sapiens [11]): 50%
0.26 | 6.7 10^5/M | 1.1 10^5/M | 6 | 5 | CN1c2ccccc2-c2c3c1cccc3c1cc(Cl)ccc1[n+]2C.[I-] | 3.16 | 12 | 
2 |  |  |  | 0 | CCN1c2ccccc2-c2c3c1cc(C)cc3c1ccccc1[n+]2CC.[I-] | 1.1 | 0.6 | 
0.74 |  |  |  | 2 | COS(=O)(=O)[O-].Cc1cc2c3c([n+](C)c4ccccc4c3c1)-c1ccccc1N2C | 1.29 | 1.7 | 
1.86 |  |  |  |  | CN1c2ccccc2-c2c3c1cccc3c1ccc(N)cc1[n+]2C.[I-] | 3.55 | 1.9 | 
 |  |  |  | 3.8 | CN(C)c1ccc2c3cccc4c3c([n+](C)c2c1)-c1ccccc1N4C | 0.28 |  | 
0.33 | 2.7 10^5/M | 0.56 10^5/M | 4.8 | 8 | Cc1cc2c3c([n+](C)c4ccc(F)cc4c3c1)-c1cc(F)ccc1N2C |  |  | Tm (Salmonidae [17]): 10.8 °C; K (Homo sapiens [7]): 110 10^5/M; K [8]: 3.4 10^5/M; Ratio [9]: 32.3; K (Salmonidae [12]): 2 10^5/M; K [13]: 8 10^4/M; K [14]: 6 10^5/M; K [15]: 1 10^6/M; K [16]: 6 10^6/M; Activity (Homo sapiens [11]): 50%
0.38 | 3.7 10^5/M | 0.63 10^5/M | 5.9 | 10 | CC(=O)Nc1ccc2c3cccc4c3c([n+](C)c2c1)-c1ccccc1N4C.[I-] |  | 32 | K (Homo sapiens [7]): 240 10^5/M; K [8]: 3.8 10^5/M; Ratio [9]: 63; Activity (Homo sapiens [11]): 50%
0.73 | 1.9 10^5/M | 0.83 10^5/M | 2.3 |  | CN1c2ccccc2-c2c3c1cccc3c1ccc(N(C)S(=O)(=O)c3ccc(F)cc3)cc1[n+]2C.[I-] | 10 | 14 | K (Homo sapiens [7]): 48 10^5/M; K [8]: 17 10^5/M; Ratio [9]: 2.8
0.23 | 11 10^5/M | 1.2 10^5/M | 9.2 |  | CN1c2ccccc2-c2c3c1cccc3c1ccc(NC(=O)C(C)(C)C)cc1[n+]2C.[I-] | 3.3 | 14 | 
0.41 | 3.1 10^5/M | 0.53 10^5/M | 5.8 |  | CC(=O)Nc1ccc2c(c1)c1cccc3c1c([n+]2C)-c1ccccc1N3C.[I-] | 81.3 | 195 | K (Homo sapiens [7]): 250 10^5/M; K [8]: 4.4 10^5/M; Ratio [9]: 57
